Drawing on ChEMBL document CHEMBL1135409, “Structure-activity relationships of a novel class of endothelin-A receptor antagonists and discovery of potent and selective receptor antagonist, 2-(benzo[1,3]dioxol-5-yl)-6-isopropyloxy-4-(4-methoxyphenyl)-2H-chromene-3-carboxylic acid (S-1255). 1. Study on structure-activity relationships and …” (J Med Chem, 2002), this text covers IC50 and Ratio for 18 compounds.

Structures are written as SMILES.

As a reminder, the IC50 is the concentration that gives 50% inhibition.

In assay [1] the target is T1, Endothelin receptor type B (Sus scrofa, UniProt P35463).
T1 sequence (P35463 whole entry): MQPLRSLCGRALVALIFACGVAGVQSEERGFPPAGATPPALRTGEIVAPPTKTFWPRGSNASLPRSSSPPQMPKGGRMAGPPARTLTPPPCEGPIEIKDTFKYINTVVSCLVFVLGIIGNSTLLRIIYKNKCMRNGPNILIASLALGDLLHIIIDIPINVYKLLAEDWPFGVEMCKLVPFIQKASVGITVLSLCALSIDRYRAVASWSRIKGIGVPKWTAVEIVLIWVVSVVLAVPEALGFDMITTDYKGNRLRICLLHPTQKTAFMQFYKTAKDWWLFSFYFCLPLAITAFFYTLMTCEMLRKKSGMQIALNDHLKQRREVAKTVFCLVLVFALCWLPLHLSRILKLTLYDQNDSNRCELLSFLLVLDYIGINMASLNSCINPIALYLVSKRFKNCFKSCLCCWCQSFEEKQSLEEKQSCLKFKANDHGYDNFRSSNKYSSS
Kind of assay: Binding affinity to endothelin B receptor measured by inhibition of [125I]ET-3 binding recombinant pig ET-B receptor expressed in COS-7 cells. The format is cell-based. Summed up: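 COS cells transfected with porcine ETB cDNA, in Hank's solution with 20 mM HEPES and protease inhibitors. Stopped by filtration on GF/C filters presoaked in 1% polyethylenimine, washed with 50 mM Tris-HCl pH 7.4, then counted. Nonspecific binding taken with 0.1 μM ET-3.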

The nature of assay [2]: Ratio of inhibitory concentrations at ET-B receptor relative to that of ET-A receptor.
Assay [3] deals with T2, Endothelin-1 receptor (Rattus norvegicus, UniProt P26684).
T2 sequence (P26684 whole entry): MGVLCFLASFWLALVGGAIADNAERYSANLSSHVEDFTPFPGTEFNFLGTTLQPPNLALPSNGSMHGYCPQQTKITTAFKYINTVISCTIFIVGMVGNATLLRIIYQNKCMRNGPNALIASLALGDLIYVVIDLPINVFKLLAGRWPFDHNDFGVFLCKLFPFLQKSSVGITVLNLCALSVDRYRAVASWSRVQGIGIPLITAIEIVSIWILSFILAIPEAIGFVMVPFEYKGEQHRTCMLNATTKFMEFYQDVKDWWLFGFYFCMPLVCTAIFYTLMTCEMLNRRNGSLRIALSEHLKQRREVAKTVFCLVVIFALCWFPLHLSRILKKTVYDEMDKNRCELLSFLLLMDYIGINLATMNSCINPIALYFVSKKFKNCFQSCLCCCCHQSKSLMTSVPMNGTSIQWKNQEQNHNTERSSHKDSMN
Kind of assay: Binding affinity for endothelin A receptor by inhibition of [125I]ET1 binding in rat aorta smooth muscle cells. The class given is tissue-based.

Assay [4] concerns the target T3, Endothelin receptor type B (Homo sapiens, UniProt P24530).
T3 sequence (P24530 whole entry): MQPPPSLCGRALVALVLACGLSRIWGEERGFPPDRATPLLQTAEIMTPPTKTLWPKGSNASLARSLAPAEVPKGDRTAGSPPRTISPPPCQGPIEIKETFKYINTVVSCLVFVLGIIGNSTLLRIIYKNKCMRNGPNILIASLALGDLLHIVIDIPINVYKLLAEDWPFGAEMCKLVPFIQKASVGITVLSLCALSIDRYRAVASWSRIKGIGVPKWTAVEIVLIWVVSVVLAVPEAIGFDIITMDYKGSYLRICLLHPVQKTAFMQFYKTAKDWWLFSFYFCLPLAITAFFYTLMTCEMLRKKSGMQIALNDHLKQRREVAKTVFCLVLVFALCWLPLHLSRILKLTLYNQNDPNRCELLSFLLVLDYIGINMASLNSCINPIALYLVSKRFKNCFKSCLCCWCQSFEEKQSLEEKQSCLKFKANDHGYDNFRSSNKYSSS
Description: Binding affinity at human Endothelin B receptor. Summed up:
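Membranes from CHO cells expressing human ETB receptor were incubated with [125I]ET-3 (25 pM as added) and the test compound at various concentrations for 60 min at 37 °C. Buffer was HEPES (20 mM)-buffered Hank's solution with protease inhibitors. Samples were filtered on PEI-presoaked glass-fibre filters, washed with 50 mM Tris-HCl pH 7.4 and counted. Nonspecific binding was taken with 0.1 µM ET-3.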

Assay [5] concerns the target T4, Endothelin-1 receptor (Homo sapiens, UniProt P25101).
T4 sequence (P25101 whole entry): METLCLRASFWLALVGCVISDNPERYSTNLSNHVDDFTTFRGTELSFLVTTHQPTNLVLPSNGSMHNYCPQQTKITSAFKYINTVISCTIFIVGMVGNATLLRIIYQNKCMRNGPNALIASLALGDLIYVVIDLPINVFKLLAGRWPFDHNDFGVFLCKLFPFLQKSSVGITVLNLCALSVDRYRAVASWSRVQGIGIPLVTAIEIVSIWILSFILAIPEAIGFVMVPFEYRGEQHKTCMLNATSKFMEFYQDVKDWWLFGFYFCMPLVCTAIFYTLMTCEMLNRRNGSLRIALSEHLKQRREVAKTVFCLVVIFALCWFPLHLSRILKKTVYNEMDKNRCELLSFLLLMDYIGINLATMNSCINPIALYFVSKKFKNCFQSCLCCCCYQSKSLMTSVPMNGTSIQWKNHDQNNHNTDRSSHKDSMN
Description: Binding affinity at human Endothelin A receptor. In outline: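 Membranes from CHO cells expressing human ETA receptor were incubated with [125I]ET-1 and the test compound at various concentrations for 60 min at 37 °C. Buffer was Hank's solution with 20 mM HEPES and protease inhibitors. Bound ligand was collected on PEI-presoaked glass-fibre filters and washed with 50 mM Tris-HCl pH 7.4, then counted.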

In the case of `CCCCOc1ccc2c(c1)C(c1ccc(OC)cc1)=C(C(=O)O)C(c1ccc3c(c1)OCO3)O2` (stereo not given), the half-inhibitory concentration (IC50) came to 130 nM in assay [1] and 17 nM on Endothelin-1 receptor [3]. The Ratio in assay [2] was determined as 7.6.

On to `CC(C)Oc1ccc2c(c1)C=C(C(=O)O)C(c1ccc3c(c1)OCO3)O2` (stereo not given), for which the IC50 in assay [1] came to 52000 nM; on Endothelin-1 receptor [3], 330 nM. Moreover, in assay [2], the Ratio was 160.

`COc1ccc(C2=C(C(=O)O)[C@@H](c3ccc4c(c3)OCO4)Oc3ccc(OC(C)C)cc32)cc1`: the IC50 in assay [1] amounted to 120 nM; in assay [4], 200 nM; on Endothelin-1 receptor [3], 0.19 nM; at Endothelin-1 receptor [5] it was 0.45 nM.

Turning to `CCCCOC1=C(C(=O)O)C(c2ccc3c(c2)OCO3)Oc2ccc(OCC)cc21` (stereo not given), the IC50 in assay [1] came to 1600 nM; on Endothelin-1 receptor [3] it was 4.2 nM. Further, the Ratio in assay [2] turned out to be 380.

In the case of `CCCCOC1=C(C(=O)O)C(c2ccc3c(c2)OCO3)Oc2ccc(OCCC)cc21` (stereo not given), the IC50 in assay [1] came out at 520 nM; on Endothelin-1 receptor [3], 2 nM. Moreover, the Ratio in assay [2] stood at 260.

In the case of `COc1ccc(C2=C(C(=O)O)C(c3ccc4c(c3)OCO4)Oc3ccc(OC(C)CO)cc32)cc1` (stereo not given), the IC50 is 170 nM in assay [1] and 2.8 nM on Endothelin-1 receptor [3]. Also, in assay [2], the Ratio was found to be 61.

For `COC1=C(C(=O)O)C(c2ccc3c(c2)OCO3)Oc2ccc(OC(C)C)cc21` (stereo not given), the IC50 stood at 6400 nM in assay [1] and 9.1 nM on Endothelin-1 receptor [3]. Further, the Ratio in assay [2] worked out at 700.

As for `COc1ccc(C2=C(C(=O)O)C(c3ccc4c(c3)OCO4)Oc3ccccc32)cc1` (stereo not given), the results for the half-maximal inhibitory concentration (IC50) (in assay [1]; on Endothelin-1 receptor [3]) were 1400 nM and 86 nM, respectively. The Ratio in assay [2] was 16.

In the case of `CCCCC1=C(C(=O)O)[C@@H](c2ccc3c(c2)OCO3)Oc2ccc(OC(C)C)cc21`, the IC50 in assay [1] came to 400 nM; at Endothelin-1 receptor [3] it was 0.42 nM. Besides, in assay [2], the Ratio turned out to be 950.

On to `CCCCOC1=C(C(=O)O)C(c2ccc3c(c2)OCO3)Oc2ccc(OCCCC)cc21` (stereo not given), for which the IC50 in assay [1] turned out to be 470 nM; at Endothelin-1 receptor [3], 3 nM. The Ratio in assay [2] worked out at 160.

For `COc1ccc(C2=C(C(=O)O)C(c3ccc4c(c3)OCO4)Oc3ccc(C(C)C)cc32)cc1` (stereo not given), the figures for the IC50 (in assay [1]; on Endothelin-1 receptor [3]) were 190 nM and 110 nM, respectively. Besides, in assay [2], the Ratio is 1.7.

For `CCCOc1ccc2c(c1)C(c1ccc(OC)cc1)=C(C(=O)O)C(c1ccc3c(c1)OCO3)O2` (stereo not given), the results for the IC50 (in assay [1]; on Endothelin-1 receptor [3]) were 220 nM and 4.4 nM, respectively. Besides, in assay [2], the Ratio is 50.

Turning to `CCCOc1cccc2c1C(c1ccc(OC)cc1)=C(C(=O)O)C(c1ccc3c(c1)OCO3)O2` (stereo not given), the values for the IC50 (in assay [1]; on Endothelin-1 receptor [3]) were 1800 nM and 1200 nM, respectively. For the same compound, in assay [2], the Ratio is 1.5.

Consider `COC1=C(C(=O)O)[C@@H](c2ccc3c(c2)OCO3)Oc2ccc(OC(C)C)cc21`, for which the IC50 came to 3500 nM in assay [1] and 5.2 nM on Endothelin-1 receptor [3]. Moreover, in assay [2], the Ratio was found to be 670.

With `CC(C)Oc1ccc2c(c1)C=C(C(=O)O)[C@@H](c1ccc3c(c1)OCO3)O2`, the figures for the IC50 (in assay [1]; on Endothelin-1 receptor [3]) were 52000 nM and 240 nM, respectively. In assay [2], the Ratio amounted to 220.

`CCCCOC1=C(C(=O)O)C(c2ccc3c(c2)OCO3)Oc2ccccc21` (stereo not given): the IC50 was 4900 nM in assay [1] and 66 nM at Endothelin-1 receptor [3]. The Ratio in assay [2] amounted to 74.

For `COc1ccc(C2=C(C(=O)O)C(c3ccc4c(c3)OCO4)Oc3ccc(OC)cc32)cc1` (stereo not given), the values for the IC50 (in assay [1]; on Endothelin-1 receptor [3]) were 540 nM and 74 nM, respectively. The Ratio in assay [2] was 7.3.

For `CCOc1ccc2c(c1)C(c1ccc(OC)cc1)=C(C(=O)O)C(c1ccc3c(c1)OCO3)O2` (stereo not given), the values for the IC50 (in assay [1]; on Endothelin-1 receptor [3]) were 400 nM and 3.8 nM, respectively. Further, the Ratio in assay [2] was determined as 110.
